Assay results published in ChEMBL document CHEMBL2417474, “Synthesis, antiproliferative and anti-inflammatory activities of some novel 6-aryl-2-(p-(methanesulfonyl)phenyl)-4,5-dihydropyridazi-3(2H)-ones” (Eur J Med Chem, 2013).

Legend:
Format in all cases: functional
[1] = test system: M14; test: Growth inhibition of human M14 cells assessed as cell growth at 10 uM after 48 hrs by sulforhodamine B assay; settings: M14, 48 h, read-out: Activity
[2] = test system: NCI-H522; test: Growth inhibition of human NCI-H522 cells assessed as cell growth at 10 uM after 48 hrs by sulforhodamine B assay; settings: NCI-H522, 48 h, read-out: Activity
[3] = test system: UACC-62; test: Growth inhibition of human UACC62 cells assessed as cell growth at 10 uM after 48 hrs by sulforhodamine B assay; settings: UACC-62, 48 h, read-out: Activity
Outline: (§1)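 Single-dose NCI screen. Tumor lines were cultured in medium with 5% fetal calf serum and 2 mM L-glutamine, preincubated 24 h, then given compound in DMSO. After 48 h continuous exposure, cell growth was estimated by sulforhodamine B protein assay.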

[4] = test system: A498; test: Growth inhibition of human A498 cells after 48 hrs by sulforhodamine B assay; settings: A498, 48 h
Outline: (§2)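 NCI 60-cell-line panel grown in RPMI-type medium with 5% fetal calf serum and 2 mM L-glutamine. Cells preincubated 24 h, then exposed continuously for 48 h to compound in DMSO at 10^-4 to 10^-8 M (five 10-fold levels). Growth read by SRB protein stain. GI50 is the concentration giving a 50% reduction in net protein increase relative to control cells.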

[5] = test system: MCF7; test: Growth inhibition of human MCF7 cells after 48 hrs by sulforhodamine B assay; settings: MCF7, 48 h; outline: as §2
[6] = test system: CCRF-CEM; test: Growth inhibition of human CCRF-CEM cells assessed as cell growth at 10 uM after 48 hrs by sulforhodamine B assay; settings: read-out: Activity
[7] = test system: OVCAR-4; test: Growth inhibition of human OVCAR4 cells after 48 hrs by sulforhodamine B assay; settings: OVCAR-4, 48 h
Outline: (§3)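 NCI 60-cell-line panel. Cells were grown in medium with 5% fetal calf serum and 2 mM L-glutamine, then preincubated 24 h in plates. Compounds were added from DMSO at five 10-fold concentrations from 100 to 0.01 µM and left on cells continuously for 48 h. Cell growth was read by sulforhodamine B protein stain. GI50 is the concentration that halves net protein increase relative to control cells.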

[8] = test system: LOX IMVI; test: Growth inhibition of human LOXIMVI cells assessed as cell growth at 10 uM after 48 hrs by sulforhodamine B assay; settings: read-out: Activity
[9] = test system: 786-0; test: Growth inhibition of human 786-0 cells after 48 hrs by sulforhodamine B assay; settings: 786-0, 48 h; outline: as §2
[10] = test system: MCF7; test: Growth inhibition of human MCF7 cells assessed as cell growth at 10 uM after 48 hrs by sulforhodamine B assay; settings: MCF7, 48 h, read-out: Activity
[11] = test system: RXF 393; test: Growth inhibition of human RXF393 cells assessed as cell growth at 10 uM after 48 hrs by sulforhodamine B assay; settings: RXF 393, 48 h, read-out: Activity
[12] = test system: HL-60(TB); test: Growth inhibition of human HL-60(TB) cells assessed as cell growth at 10 uM after 48 hrs by sulforhodamine B assay; settings: HL-60, 48 h, read-out: Activity
[13] = test system: SK-MEL-2; test: Growth inhibition of human SK-MEL-2 cells after 48 hrs by sulforhodamine B assay; settings: SK-MEL-2, 48 h; outline: as §3
[14] = test system: BT-549; test: Growth inhibition of human BT549 cells assessed as cell growth at 10 uM after 48 hrs by sulforhodamine B assay; settings: BT-549, 48 h, read-out: Activity
[15] = test system: NCI-H23; test: Growth inhibition of human NCI-H23 cells assessed as cell growth at 10 uM after 48 hrs by sulforhodamine B assay; settings: NCI-H23, 48 h, read-out: Activity
[16] = test system: TK-10; test: Growth inhibition of human TK10 cells after 48 hrs by sulforhodamine B assay; settings: TK-10, 48 h
Outline: (§4)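 NCI 60-line panel. Cells were grown in medium with 5% fetal calf serum and 2 mM L-glutamine and preincubated 24 h in plates. Compound in DMSO was added at 10^-4 to 10^-8 M (five 10-fold levels), with continuous exposure for 48 h. Growth was read by SRB protein staining. GI50 is the concentration giving 50% reduction in net protein increase versus control cells.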

[17] = test system: OVCAR-8; test: Growth inhibition of human OVCAR8 cells assessed as cell growth at 10 uM after 48 hrs by sulforhodamine B assay; settings: OVCAR-8, 48 h, read-out: Activity
[18] = test system: HCT-116; test: Growth inhibition of human HCT116 cells assessed as cell growth at 10 uM after 48 hrs by sulforhodamine B assay; settings: HCT-116, 48 h, read-out: Activity
[19] = test system: OVCAR-5; test: Growth inhibition of human OVCAR5 cells after 48 hrs by sulforhodamine B assay; settings: OVCAR-5, 48 h; outline: as §3
[20] = test system: Malme-3M; test: Growth inhibition of human MALME-3M cells after 48 hrs by sulforhodamine B assay; outline: as §2
[21] = test system: Rattus norvegicus; test: Antiinflammatory activity in Wistar rat assessed as inhibition of carrageenan-induced paw edema at 0.05 mmol/kg, po administered 30 mins prior challenge measured after 5 hrs
Outline: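 Wistar rats of either sex, 150–175 g, fasted 16 h, 6 per group. Dosed orally at 0.05 mmol/kg, suspended in 1% CMC in water (10 ml/kg). 30 min later, 0.1 ml of 1% carrageenan in saline injected subplantar into the left hind paw. Paw volume read by plethysmometer at 0, 3 and 5 h. % inhibition = (1 − Vt/Vc) × 100 against the vehicle group.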

[22] = test system: IGROV-1; test: Growth inhibition of human IGROV1 cells after 48 hrs by sulforhodamine B assay; settings: IGROV-1, 48 h; outline: as §2
[23] = test system: ACHN; test: Growth inhibition of human ACHN cells assessed as cell growth at 10 uM after 48 hrs by sulforhodamine B assay; settings: read-out: Activity
[24] = test system: NCI-H226; test: Growth inhibition of human NCI-H226 cells assessed as cell growth at 10 uM after 48 hrs by sulforhodamine B assay; settings: NCI-H226, 48 h, read-out: Activity
[25] = test system: SR; test: Growth inhibition of human SR cells assessed as cell growth at 10 uM after 48 hrs by sulforhodamine B assay; settings: read-out: Activity; outline: as §1
[26] = Growth inhibition of human EKVX cells after 48 hrs by sulforhodamine B assay; outline: as §2
[27] = test system: OVCAR-3; test: Growth inhibition of human OVCAR3 cells after 48 hrs by sulforhodamine B assay; settings: OVCAR-3, 48 h; outline: as §3
[28] = test system: SW-620; test: Growth inhibition of human SW620 cells after 48 hrs by sulforhodamine B assay; settings: SW-620, 48 h; outline: as §4
[29] = read-out: LC50 (the source's name)

Compound: Cc1ccc(C2=NN(c3ccc(S(C)(=O)=O)cc3)C(=O)CC2)cc1
- growth at 10 µM [1]: 10.2%
- growth at 10 µM [2]: 12.8%
- growth at 10 µM [3]: 42.9%
- GI50 [4]: 140 nM
- TGI [4]: 1600 nM
- CC50 [4, 29]: > 100 µM
- GI50 [5]: 1380 nM
- LC50 (concentration killing 50% of cells) [5]: > 100 µM
- TGI [5]: > 100 µM
- growth at 10 µM [6]: 14.9%
- GI50 [7]: > 100 µM
- LC50 [7]: > 100 µM
- TGI [7]: > 100 µM
- growth at 10 µM [8]: 33.7%
- GI50 [9]: 5.78 µM
- LC50 [9]: > 100 µM
- TGI [9]: > 100 µM
- growth at 10 µM [10]: 16.2%
- growth at 10 µM [11]: 15.4%
- growth at 10 µM [12]: -12%
- GI50 [13]: 0.43 µM
- LC50 [13]: > 100 µM
- TGI [13]: > 100 µM
- growth at 10 µM [14]: 11.3%
- growth at 10 µM [15]: -19.6%
- GI50 [16]: 7.69 µM
- TGI [16]: > 100 µM
- CC50 [16, 29]: > 100 µM
- growth at 10 µM [17]: 31.8%
- growth at 10 µM [18]: 17.7%
- GI50 [19]: 3.69 µM
- TGI [19]: > 100 µM
- CC50 [19, 29]: > 100 µM
- TGI [20]: > 100 µM
- CC50 [20, 29]: > 100 µM
- inhibition in vivo at 50 µmol/kg [21]: 60.5%
- GI50 [22]: 830 nM
- LC50 [22]: > 100 µM
- TGI [22]: > 100 µM
- growth at 10 µM [23]: 54.5%
- growth at 10 µM [24]: 77.6%
- growth at 10 µM [25]: 4.47%
- GI50 [26]: 3.02 µM
- TGI [26]: > 100 µM
- CC50 [26, 29]: > 100 µM
- GI50 [27]: 360 nM
- LC50 (lethal concentration, 50% net cell kill) [27]: > 100 µM
- TGI [27]: 3.33 µM
- GI50 [28]: 340 nM
- TGI [28]: > 100 µM
- CC50 [28, 29]: > 100 µM

Compound: O=c1[nH]cc(F)c(=O)[nH]1 [FLUOROURACIL]
- GI50 [4]: 350 nM
- GI50 [5]: 70 nM
- GI50 [7]: 4.43 µM
- GI50 [9]: 0.72 µM
- GI50 [13]: 56.7 µM
- GI50 [16]: 1.12 µM
- GI50 [19]: 10.9 µM
- GI50 [20]: 50 nM
- GI50 [22]: 1220 nM
- GI50 [26]: 61.8 µM
- GI50 [27]: 10 nM
- GI50 [28]: 920 nM
